Calls of active or inactive are those of the source. No cut-off for these calls is given here.
Tests used:
PC-12 [1] = test: Neuroprotective activity against Abeta1-42 induced rat PC12 cells assessed as effect on cleaved caspase-3 protein level at 1.25 uM preincubated for 0.5 hrs followed by Abeta1-42 induction and measured after 24 hrs by Western blot analysis; type: functional, cell-based; conditions: time 24.5 hrs
Outline: (§1)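 Aβ1–42 challenge in PC12 cells was 10 μM for 24 h after 3 h pretreatment at 10 μM. SP600125 (1.25 μM) was added 0.5 h before pretreatment where used. Cells were lysed in RIPA and protein measured by BCA. Blotting used PVDF transfer, 5% BSA/TBST block for 2 h, primaries 1:1000 overnight at 4 °C, and HRP secondary for 2 h. Bcl-2/Bax ratio and band intensities were quantified.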

PC-12 [2] = test: Neuroprotective activity against Abeta1-42 induced rat PC12 cells assessed as effect on Bcl2/Bax ratio level at 1.25 uM preincubated for 0.5 hrs followed by Abeta1-42 induction and measured after 24 hrs by Western blot analysis; type: functional, cell-based; conditions: time 24.5 hrs; outline: as §1
Mus musculus [3] = test: Anti-alzheimer activity in hippocampus of APP/PS1 dE9 double transgenic mouse model assessed as decrease in MDA level at 5 mg/kg, ip administered once daily for 30 consecutive days […]; type: functional, organism-based; conditions: time 30.0 day
Outline: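 Hippocampal tissue from dosed APP/PS1 mice was lysed in RIPA. SOD activity was read by WST-8/xanthine oxidase formazan kit assay and MDA by lipid peroxidation kit, with absorbance on a microplate reader.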

Mus musculus [4] = test: Anti-alzheimer activity in hippocampus of APP/PS1 dE9 double transgenic mouse model assessed as reduction in glial cell aggregation at 5 mg/kg, ip administered once daily for 30 consecutive days by immunofluorescence staining; type: functional, organism-based; conditions: time 30.0 day
Outline: (§2)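 Brains from dosed female APP/PS1 mice (10 months) were fixed in 4% paraformaldehyde at 4 °C for 24–48 h, taken through a sucrose gradient and OCT, and cut into 15 μm sections. Sections were permeabilized with 0.3% Triton X-100, blocked in 10% BSA for 1 h, and incubated with primary antibody overnight at 4 °C (1:200). Secondary was 1:500 for 1 h at 25 °C, with DAPI counterstain and confocal imaging, in triplicate.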

Mus musculus [5] = test: Anti-alzheimer activity against APP/PS1 dE9 double transgenic mouse model assessed as decrease in escape latency at 5 mg/kg, ip administered once daily for 30 consecutive day measured on day 5 by morris water maze test; type: functional, organism-based; conditions: time 30.0 day
Outline: (§3)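 Female APP/PS1 mice, 10 months old, about 30 g, 10 per group. Dosing was intraperitoneal in 1× PBS, once daily for one month (1 or 10 mg/kg test; 5 mg/kg donepezil). WT and untreated APP/PS1 controls got PBS. Morris water maze: training days 1–4, averaged escape latency. Day-5 probe trial ran 60 s with the platform removed, recording platform crossings and time per quadrant. Mean ± SEM.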

Mus musculus [6] = test: Anti-alzheimer activity in hippocampus of APP/PS1 dE9 double transgenic mouse model assessed as increase in SOD content at 5 mg/kg, ip administered once daily for 30 consecutive days by immunofluorescence analysis; type: functional, organism-based; conditions: time 30.0 day
Mus musculus [7] = test: Anti-alzheimer activity in hippocampus of APP/PS1 dE9 double transgenic mouse model assessed as reduction in amyloid beta plaque deposition at 5 mg/kg, ip administered once daily for 30 consecutive days by immunofluorescence staining; type: functional, organism-based; conditions: time 30.0 day; outline: as §2
Mus musculus [8] = test: Anti-alzheimer activity against APP/PS1 dE9 double transgenic mouse model assessed as increase in platform crossings at 5 mg/kg, ip administered once daily for 30 consecutive days […] by morris water maze test; type: functional, organism-based; conditions: time 30.0 day; outline: as §3
Mus musculus [9] = test: Neuroprotective activity in APP/PS1 dE9 double transgenic mouse model assessed as improvement in spatial memory at 5 mg/kg, ip administered once daily for 30 consecutive days […] by morris water maze test; type: functional, organism-based; conditions: time 30.0 day; outline: as §3
Mus musculus [10] = test: Anti-alzheimer activity against APP/PS1 dE9 double transgenic mouse model assessed as increase in time spent in the target quadrant at 5 mg/kg, ip administered once daily for 30 consecutive days measured on day 5 by morris water maze test; type: functional, organism-based; conditions: time 30.0 day; outline: as §3

O=C1c2ccccc2-c2n[nH]c3cccc1c23
Activity (PC-12 [1]): inactive
Activity (PC-12 [2]): inactive

COc1cc2c(cc1OC)C(=O)C(CC1CCN(Cc3ccccc3)CC1)C2 (stereo not given)
Activity (Mus musculus [3]): Active
Activity (Mus musculus [4]): Active
Activity (Mus musculus [5]): Active
Activity (Mus musculus [6]): Active
Activity (Mus musculus [7]): Active
Activity (Mus musculus [8]): Active
Activity (Mus musculus [9]): Active
Activity (Mus musculus [10]): Active
